High-throughput results: PubChem, several laboratories
CYP2C19 inhib – human CYP2C19 inhibition; P33261; CYP2C19 Supersomes, luciferin-H EGE luminescence, 30 min; inhibition, % at 5 µM; actives 21% (n = 96,000); AID 778;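 active = CYP2C19 inhibition above a set limit at 5 µM in the primary screen, cut at about 50% in these data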;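 also: plate controls were negative control wells for no effect and 2.5 mM tranylcypromine positive control for full effect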
CYP2C19 activ – cytochrome P450 2C19 (human) activation. recombinant CYP2C19, luciferin-H EGE luminescence; active compounds read high; 0 = fully inhibited enzyme, 1 = untreated enzyme. activation factor at 5 µM. 96,000 tested, under 10 active. AID 1025;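 active = activation factor of at least 2 at 5 µM in the primary screen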;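 also: 0 = wells with 2.5 mM tranylcypromine and 1 = vehicle-only wells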
CYP2C9 inh – human CYP2C9 inhibition; CYP2C9 Supersomes, luciferin-H conversion, luminescence; inhibition, % at 5 µM; actives 20% (n = 96,000); AID 777;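 active = blocking of liver enzyme CYP2C9 beyond about 50% at 5 µM, limit read from the data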
Cav32 inh – inhibitors of human Cav3.2 T-type calcium channel. B-score at 10 µM. actives 4% (n = 100,000). Cav3.2-expressing cells, Fluo-4 calcium fluorescence FDSS; active compounds read low. AID 449739. O95180;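 active = single-dose well whose peak fluorescence ratio is a statistical outlier from its plate by either plate-standardised score or position-corrected B-score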
Rev-RRE block – HIV Rev-RRE protein-RNA interaction inhibition. P05866. inhibition, % at 8 µM. Rev peptide-RRE RNA binding, FRET. actives 0.79% (n = 97,000);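 active = inhibition above the screen-wide mean plus 3 SD, cut at about 35% in these data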;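 also: 0% = median DMSO wells and 100% = median Neomycin B control wells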
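Assay system: labelled RRE RNA duplex and labelled Rev peptide / Medium: HEPES pH 7.5 salt buffer with EDTA / Reagent: labelled Rev peptide / Schedule: 5 + 15 min at 25 °C / Signal: FRET, excitation 480 nm, emission 540 nm donor and 671 nm acceptor / Benchmarks: DMSO and neomycin B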
CYP2C9 activ – activators of human CYP2C9. recombinant CYP2C9, luciferin-H conversion, luminescence; active compounds read high; factor 1 = untreated enzyme, 0 = blocked. activation factor at 5 µM. actives 1.4% (n = 96,000). AID 1024;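 active = activation factor of 2 or more for CYP2C9 at a 5 µM dose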;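 also: 0 = sulfaphenazole-blocked wells and 1 = vehicle-only wells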
Active calls of the source: *; · = no result given. In the library only some 27% were active in any assay of this set; here they are far more common.

SMILES	CYP2C19 inhib	CYP2C19 activ	CYP2C9 inh	Cav32 inh	Rev-RRE block	CYP2C9 activ
c1ccc(-c2nc3ccccc3o2)nc1	19.0	0.8	-8.8	·	4.5	1.1
CC(C)=C1C2CC2C2C(C(=O)O)C12 (configuration not stated)	-0.4	1	7.2	-0.852	5.6	0.9
CCOC(=O)c1[nH]c2cc3c(cc2c1NC(=O)CN1CCc2ccccc2C1)OCO3	68.3*	0.3	55.4*	·	-0.1	0.4
O=C1C(=O)N(Cc2cccnc2)C(c2ccccn2)/C1=C(/O)c1ccccc1 (configuration not stated)	4.8	1	76.3*	-1.03	10.6	0.2
C=CCCC(=O)Nc1nc(C)c(-c2csc(Nc3cc(OC)ccc3OC)n2)s1	9.0	0.9	51.6*	-0.0284	1.5	0.5
NC(=O)c1ccc(C(F)(F)F)n(Cc2ccc(Cl)cc2)c1=O	50.8*	0.5	22.4	1.05	13.5	0.8
CC(Cc1ccccc1)C(=O)NCc1nc2ccccc2s1 (configuration not stated)	·	·	·	-0.209	·	·
CCOc1nc(Nc2ccc(OC)c(Cl)c2)nc(N2CCN(c3ccc(OC)cc3)CC2)n1	31.0	0.7	67.1*	-0.918	1.0	0.3
Cc1sc2nc(C3CC3)nc(N3CCN(S(=O)(=O)c4ccc(F)cc4)CC3)c2c1C	37.0	0.6	59.2*	-1.55	17.5	0.4
COc1ccc(CC(=O)N2CCN(c3ccccn3)CC2)cc1	·	·	·	0.629	4.6	·
O=[N+]([O-])c1ccc(Oc2c(F)c(F)nc(N3CCCC3)c2F)cc1	40.2	0.6	4.8	·	4.3	1
O=C(CSCSCC(=O)Nc1ccc2c(c1)OCO2)Nc1ccc2c(c1)OCO2	35.1	0.6	79.7*	0.804	4.8	0.2
NC(=O)[C@H]1CC2(CC(c3cccc(NC(=O)[C@H]4CCC(=O)N4)c3)=NO2)CN1C(=O)c1cc([N+](=O)[O-])cc([N+](=O)[O-])c1 (some centres not stated)	·	·	·	0.332	·	·
NC(=O)CC1NC(=O)c2cc([N+](=O)[O-])cc(I)c2OCCC(C(N)=O)NC(=O)[C@@H]2CCCN2C1=O (some centres not stated)	·	·	·	0.321	·	·
CCOC(=O)C1CCN(C(=O)CSc2ccccc2)CC1	64.0*	0.4	30.7	0.501	-0.6	0.7
Cc1ccc(NC(=O)/C(C#N)=C/c2cc(C)n(-c3ccc(N4CCOCC4)c([N+](=O)[O-])c3)c2C)c(C)c1	-1.9	1	19.6	-0.124	4.4	0.8
Cc1ccc(C(=O)NN(C)c2nc3ccccc3nc2C(F)(F)F)cc1	30.4	0.7	-62.8	-1.38	11.5	1.6
CCOC(=O)c1ccc(NC(=S)NCCCN2CCCCC2)cc1	2.3	1	14.7	-0.15	-7.0	0.9
Cc1cc(Cl)c(S(=O)(=O)N2CCCC2)cc1OCC(=O)NC1CCCCC1	95.1*	0	77.1*	2.19	13.2	0.2
CCOn1c(-n2nc(C)cc2C)nc2ccccc2c1=O	62.8*	0.4	6.5	0.378	8.6	0.9
COc1c(S(=O)(=O)NCCN2CCOCC2)ccc(Cl)c1Cl	79.6*	0.2	-82.8	1.07	10.1	1.8
CCCN1C(=O)SC(CC(=O)Nc2cccc3ccccc23)C1=O (configuration not stated)	·	·	·	0.696	3.4	·
Cn1c(C(=O)NC2CCCCC2)cc2sccc21	55.1*	0.4	17.5	-0.293	0.6	0.8
CN(C)c1ccc(/C=N/NC(=O)CN(c2cccc(Cl)c2)S(C)(=O)=O)cc1Br	25.5	0.7	50.9*	-1.05	13.5	0.5
CC(C)(C)C(=O)NC(=C(Cl)Cl)P(=O)(O)O	-11.0	1.1	-13.9	0.552	7.7	1.1
SMILES	CYP2C19 inhib	CYP2C19 activ	CYP2C9 inh	Cav32 inh	Rev-RRE block	CYP2C9 activ
O=C(Cc1ccc(Cl)cc1)NCC(=O)N1CCCC1	34.5	0.7	-6.3	-0.838	1.4	1.1
Cc1ccc(N(C(=O)Cn2nnc(-c3ccc(F)cc3)n2)C(CC(C)C)C(=O)NCC2CCCO2)cc1 (configuration not stated)	23.3	0.8	40.0	-7.37*	-1.8	0.6
COc1ccc(C(c2sc3nc(C)nn3c2O)N2CCC3(CC2)OCCO3)cc1 (configuration not stated)	44.9	0.6	11.3	-1.32	-1.2	0.9
O=C(NN1C(=O)/C(=C/c2cccnc2)SC1=S)C(c1ccccc1)c1ccccc1	38.5	0.6	82.1*	-2.43	0.0	0.2
O=C(NCCOC(=O)c1ccccc1C(=O)OCCNC(=O)c1cccnc1)c1cccnc1	95.6*	0	68.5*	0.769	8.0	0.3
COc1ccc(C2CC(c3ccccc3)n3nnnc3N2)cc1 (configuration not stated)	98.4*	0	87.3*	-0.0124	-2.9	0.1
CC1(C)Oc2cc3oc(-c4cc(O)cc(O)c4)cc3cc2CC1O (configuration not stated)	·	·	·	-1.07	·	·
COc1ccc(N/C=C(\C#N)c2nc3ccccc3n2C)c(OC)c1	37.4	0.6	-28.8	-0.917	6.1	1.3
COC(=O)c1ccc(COc2ccc(C3C4=C(CCCC4=O)Nc4onc(C)c43)cc2)cc1 (configuration not stated)	16.6	0.8	67.8*	0.424	15.3	0.3
COc1ccc(OCCCC(=O)NCc2ccco2)cc1	19.6	0.8	10.5	-0.123	3.1	0.9
CCOC(=O)c1[nH]c2ccc(OC)cc2c1NC(=O)CCN1CCCC(C)C1 (configuration not stated)	-7.6	1.1	-2.5	-0.00796	5.2	1
Clc1ccc(Br)cc1-c1nc(-c2cccnc2)no1	·	·	·	·	6.1	·
COc1ccc2c(Cl)c(C(=O)NCCCn3ccnc3)sc2c1Cl	88.1*	0.1	88.2*	1.56	-5.2	0.1
CCOc1cc(C2c3c(n[nH]c3C)C(=O)N2c2ccc(Br)cc2)ccc1O (configuration not stated)	81.0*	0.2	71.2*	-1.57	4.0	0.3
CC(C)Cn1c(CN2C(=O)c3ccccc3C2=O)nc2ccccc2c1=O	6.1	0.9	29.3	·	2.0	0.7
O=C(c1csc2c1CCCC2)N1CCN(c2ccc(F)cc2)CC1	·	·	·	-2.46	10.0	·
CC1CCN(C(=O)COC(=O)[C@H](C)NS(=O)(=O)/C=C/c2ccccc2)CC1	36.8	0.6	-63.8	-5.91*	8.6	1.6
C=CCc1ccccc1OCCCCN1CCCC1	5.5	0.9	-10.8	0.146	·	1.1
CCOC(=O)N1CCN(C(=O)c2oc3ccc(S(=O)(=O)N4CCCCCC4)cc3c2C)CC1	79.9*	0.2	72.8*	1.95	0.9	0.3
CC(C)(C)NC(=O)C(c1ccco1)N(C(=O)Cn1nnc(-c2ccc(F)cc2)n1)c1ccccc1 (configuration not stated)	·	·	·	·	5.7	·
Cc1c(C(=O)NCc2ccco2)oc2ccc(S(=O)(=O)N3CCC4(CC3)OCCO4)cc12	13.7	0.9	40.0	1.33	-2.5	0.6
